Compound activity as filed in PubChem.
IDE cell inh – cellular human IDE inhibition | HEK cells, FAbetaB cleavage, fluorescence polarization | inhibition, % at 5.59 µM | 320,000 compounds, 0.41% hits;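 active = percent inhibition above the average of all tested compounds plus 3 SD, set per screening campaign, cut at about 16% in these data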;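 also: IDE supplied by intact live HEK cells; FP after avidin binding of uncleaved biotin substrate so inhibition keeps polarization high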
CR mimetic SO – yeast age-related superoxide inhibition as caloric restriction mimetic; 330,000 compounds, 0.18% hits; superoxide response (% of plate mean), % at 10 µM; AID 2690; S. cerevisiae aged cells, superoxide DHE fluorescence; hits give low values;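 active = superoxide response under a set limit, about three screen SD below normal, cut at about 65% in these data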;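 also: yeast aged for seven days with compound at 30 °C before DHE staining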
Efflux pump mplx – antifungal efflux pump inhibition, Nile Red retention; 330,000 compounds, 0.44% hits; S. cerevisiae Candida pump triplex; AID 485275; inhibition, % at 10 µM;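 active = plate passing quality check with inhibition over a set limit, or well fluorescence over plate mean plus 4 SD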;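 also: Nile Red retained in pooled yeast measured as flow cytometry median fluorescence; higher means more Nile Red kept so more efflux inhibition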
IDE act – boosts human insulin-degrading enzyme activity in HEK cells; AID 493087; activation, % at 5.96 µM; 340,000 compounds, 0.073% hits; FAbeta-B cleavage, fluorescence polarization; 0% vehicle, 100% cell-free pure enzyme wells;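 active = activation above the mean of all tested compounds plus 3 SD, set per screening campaign, cut at about 17% in these data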
HDAC3 inhib – human HDAC3 inhibition | inhibition, % at 8.3 µM | 320,000 compounds, 0.15% hits | recombinant HDAC3, fluorogenic peptide/trypsin coupled, fluorescence | O15379; in the data active = inhibition above about 26%, passing the limit was not always enough
TbMetRS inhib – blocks T. brucei methionyl-tRNA synthetase activity. purified T. brucei MetRS, ATP depletion, Kinase-Glo luminescence. inhibition, % at 11.9 µM. 360,000 compounds, 0.4% hits. AID 624268;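 active = inhibition above a per-plate cutoff of the control wells' mean inhibition plus 3 SD, cut at about 5.5% in these data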
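Measured by: Kinase-Glo luciferase luminescence reporting remaining unconsumed ATP. Material: purified T. brucei MetRS enzyme. Doses: 11.9 µM compound single dose, 0.9% DMSO. Medium: HEPES buffer containing pyrophosphatase, BSA, spermine, DTT. Times: 15 min preincubation, 2 h reaction, all 25 °C. Reagent: methionine, ATP and bulk E. coli tRNA.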
Tb MetRS conf – confirmation of Trypanosoma brucei MetRS inhibitors; 1,400 compounds, 93% hits; inhibition, % at 11.9 µM; AID 624412; T. brucei MetRS enzyme, luminescence (ATP depletion); shares compounds with TbMetRS inhib; in the data active = inhibition above about 7%
Jurkat cytotox – kills Jurkat cells in T. brucei MetRS counterscreen. 1,400 compounds, 12% hits. AID 624413. inhibition, % at 8.3 µM. Jurkat cells viability, ATP luminescence. shares compounds with TbMetRS inhib; in the data active = inhibition above about 15%
TbMetRS FP orth – inhibits T. brucei methionyl tRNA synthetase in orthogonal FP test | shares compounds with TbMetRS inhib | purified T. brucei MetRS, fluorescence polarization | inhibition, % at 11.9 µM | 1,400 compounds, 44% hits; in the data active = inhibition above about 17%
Of the large screens only hits and unclear results are named; the others gave an inactive call (follow-up assays come after a bar, where shown). Compounds with a hit are over-represented: about 1.4% of the library has one in this group of screens.

COc1ccc(-c2[nH]nc3nc(N4CCN(C(=O)c5ccoc5)CC4)cc(C(F)(F)F)c23)cc1	none (no result: IDE cell inh, CR mimetic SO, Efflux pump mplx, IDE act, HDAC3 inhib)
COc1cc2c(cc1NC(=O)CSc1nnc(Cc3cccs3)n1C)oc1ccccc12	none
C[C@@H]1C=C(C(=O)NCc2ccccc2)O[C@H](OCc2ccc(CO)cc2)C1	none
O=C(NCC1COc2ccccc2O1)c1ccc(-n2cncn2)c([N+](=O)[O-])c1 (stereo unspecified)	TbMetRS inhib 19 | Tb MetRS conf 58 | Jurkat cytotox inactive | TbMetRS FP orth 31
O=C(CN1C(=O)NC(CCc2ccccc2)C1=O)Nc1ccccc1C(F)(F)F (stereo unspecified)	none
O=C(NCCc1ccc(Cl)cc1)Nc1ccc(F)cc1	TbMetRS inhib 18 | Tb MetRS conf 30 | Jurkat cytotox inactive | TbMetRS FP orth inactive
O=C(C(=O)N1CCN(C(=O)c2ccco2)CC1)c1cc2ccccc2o1	none (no result: IDE cell inh, CR mimetic SO, Efflux pump mplx, IDE act, HDAC3 inhib)
Cc1[nH]c2ccccc2c1C(=O)C(=O)N1CCN(C(=O)c2ccco2)CC1	TbMetRS inhib 6.4 | Tb MetRS conf 11 | Jurkat cytotox inactive | TbMetRS FP orth inactive
Cc1nnsc1SCCNC(=O)Nc1ccc(Cl)cc1	TbMetRS inhib 6.5 | Tb MetRS conf 12 | Jurkat cytotox inactive | TbMetRS FP orth inactive
O=C1CCC(C(=O)NCc2ccccc2)N1 (stereo unspecified)	none
CC(C)(C)OC(=O)CC[C@@H](C(=O)NCCCCCCCCCCC(=O)N1CCN(C(=O)OC(C)(C)C)CC1)n1cc(CCCCCNC(=O)OC(C)(C)C)nn1	none
COc1ccccc1C1CC(c2ccc(Cl)cc2Cl)Nc2nc(N)nn21 (stereo unspecified)	TbMetRS inhib 6.6 | Tb MetRS conf 15 | Jurkat cytotox inactive | TbMetRS FP orth inactive
Cc1ccc2[nH]c3c(N4CCc5ccccc5C4)ncnc3c2c1	IDE cell inh 62, TbMetRS inhib 12 | Tb MetRS conf inactive | Jurkat cytotox 47 | TbMetRS FP orth inactive
CCOC(=O)c1c(N)n(CCOC(=O)c2cccs2)c2nc3ccccc3nc12	TbMetRS inhib 7.3 | Tb MetRS conf 5.7 | Jurkat cytotox inactive | TbMetRS FP orth inactive
CC1CCCN(CCCOc2ccc(Cl)cc2Br)C1 (stereo unspecified)	TbMetRS inhib 11 | Tb MetRS conf 23 | Jurkat cytotox inactive | TbMetRS FP orth inactive
COc1ccc(OCCn2c(N)nc3ccccc32)cc1	TbMetRS inhib 39 | Tb MetRS conf 62 | Jurkat cytotox inactive | TbMetRS FP orth 32
Cc1cc(C)c(NC(=O)CNC(=O)c2cc([N+](=O)[O-])ccc2N2CCOCC2)c(C)c1	none
O=C(CN1CCOCC1)Nc1nc(-c2ccccc2)cs1	TbMetRS inhib 6.7 | Tb MetRS conf inactive | Jurkat cytotox inactive | TbMetRS FP orth inactive
O=C(Cn1cnc2ccccc21)Nc1cccc([N+](=O)[O-])c1	TbMetRS inhib 81 | Tb MetRS conf 95 | Jurkat cytotox inactive | TbMetRS FP orth 71
O=C(CN1CCN(c2ccccn2)CC1)Nc1ccc(OCc2ccccc2)cc1	none
CN1CCN(C(CNC(=O)Nc2ccc(Cl)cc2)c2ccc(F)cc2)CC1 (stereo unspecified)	TbMetRS inhib 28 | Tb MetRS conf 52 | Jurkat cytotox inactive | TbMetRS FP orth 29
CC(C)CN(C(=O)c1ccco1)c1nc2ccccc2s1	none
CC1CCC(NC(=O)c2ccc(-n3cncn3)c([N+](=O)[O-])c2)CC1 (stereo unspecified)	TbMetRS inhib 12 | Tb MetRS conf 52 | Jurkat cytotox inactive | TbMetRS FP orth 24
Cc1cc(/C=C(/C#N)c2nc3ccccc3[nH]2)c(C)n1-c1cc(C(=O)O)cc(C(=O)O)c1	TbMetRS inhib 5.8 (no result: IDE cell inh, CR mimetic SO, Efflux pump mplx, HDAC3 inhib) | Tb MetRS conf 37 | Jurkat cytotox inactive | TbMetRS FP orth inactive
NS(=O)(=O)c1ccc(CCNC(=O)CCCCCn2c(=S)[nH]c3ccc(Br)cc3c2=O)cc1	TbMetRS inhib 17 | Tb MetRS conf 22 | Jurkat cytotox inactive | TbMetRS FP orth inactive
C=CCOc1c(Br)cc(C2NC(=O)NC(C)=C2C(C)=O)cc1OCC (stereo unspecified)	TbMetRS inhib 7.0 | Tb MetRS conf 15 | Jurkat cytotox inactive | TbMetRS FP orth inactive
CC1(C(=O)Nc2ccc3c(c2)OCCO3)CN(S(C)(=O)=O)CC(=O)N1CCCN1CCOCC1 (stereo unspecified)	none (no result: IDE cell inh, CR mimetic SO, Efflux pump mplx, IDE act, HDAC3 inhib)
Cc1ccc(NC(=S)NC2CCCC2)cc1C	none
c1ccc2[nH]c(NCc3ccc4c(c3)OCO4)nc2c1	TbMetRS inhib 18 | Tb MetRS conf 30 | Jurkat cytotox inactive | TbMetRS FP orth inactive
O=c1c2cc(Br)ccc2[nH]c(=S)n1Cc1ccccc1	TbMetRS inhib 7.7 | Tb MetRS conf 20 | Jurkat cytotox inactive | TbMetRS FP orth inactive
COc1ccc(OC)c(-n2c(SCC(=O)Nc3cc(C)on3)nnc2-c2c[nH]c3ccccc23)c1	TbMetRS inhib 18 | Tb MetRS conf 25 | Jurkat cytotox inactive | TbMetRS FP orth inactive
COc1ccc(OC)c(-n2c(SC)nnc2-c2c[nH]c3ccccc23)c1	TbMetRS inhib 9.7 | Tb MetRS conf 25 | Jurkat cytotox inactive | TbMetRS FP orth inactive
COc1ccc(CCCNC(=O)C2(C)Cc3c(-c4cccc(C(N)=O)c4)ccnc3O2)cc1 (stereo unspecified)	TbMetRS inhib 6.6 (no result: IDE cell inh, CR mimetic SO, Efflux pump mplx, IDE act, HDAC3 inhib) | Tb MetRS conf inactive | Jurkat cytotox 49 | TbMetRS FP orth inactive
CCOC(=O)/C(C#N)=C/C=C1\C=Cc2ccccc2N1CC	HDAC3 inhib inconclusive
Brc1ccc(CN2CCN(Cc3c[nH]c4ccccc34)CC2)cc1	TbMetRS inhib 11 | Tb MetRS conf 42 | Jurkat cytotox inactive | TbMetRS FP orth 17
Nc1nc(Nc2ccccc2)nc2ccccc12	TbMetRS inhib 19 | Tb MetRS conf 31 | Jurkat cytotox 20 | TbMetRS FP orth 18
O=C(OCC(=O)c1c[nH]c2ccccc12)c1ccc([N+](=O)[O-])s1	TbMetRS inhib 10 | Tb MetRS conf 23 | Jurkat cytotox inactive | TbMetRS FP orth inactive
O=C(NCCc1nc2ccccc2[nH]1)/C(=C/c1ccc2c(c1)OCO2)NC(=O)c1ccc(Cl)cc1Cl	TbMetRS inhib 8.0 | Tb MetRS conf 11 | Jurkat cytotox inactive | TbMetRS FP orth inactive
CCCCN(C(=O)c1ccc(Br)o1)C1CCS(=O)(=O)C1 (stereo unspecified)	none
Cc1ccc(C(=O)N2CCC(Cc3ccccc3)CC2)cc1S(=O)(=O)N1CCOCC1	none (no result: IDE cell inh, CR mimetic SO, Efflux pump mplx, HDAC3 inhib)
COC(=O)C1(C)NCCc2c1[nH]c1ccccc21 (stereo unspecified)	none
